# In ChEMBL document CHEMBL1129988, “4-substituted cubylcarbinylamines: a new class of mechanism-based monoamine oxidase B inactivators” (J Med Chem, 1997):
# B1: Amine oxidase [flavin-containing] B (Bos taurus) (protein)
# chain: MSSKCDVVVVGGGISGMAAAKLLHDSGLNVIVLEARDRVGGRTYTLRNQKVKYVDLGGSYVGPTQNHILRLSKELGLETYKVNEVERLIHHTKGKSYPFRGSFPSVWNPITYLDHNNLWRTMDDMGREIPSDAPWKAPLAEQWDLMTMKELLDKICWTESSKQLAILFVNLCVTAEIHEVSALWFLWYVKQCGGTTRIFSTSNGGQERKFVGGSGQVSERIMDLLGDRVKLERPVIHIDQTGENVLVETLNHELYEAKYVISAVPPVLGMKIHFNPPLPMMRNQLITRVPLGSVIKSIVYYKEPFWRNMDYCGSMIIEGEEAPVAYALDDTKPDGSYPAIIGFILAHKARKLARLTKEERLKKLCDLYAKVLGSQEALHPVHYEEKNWCEEQYSGGCYTSYFPPGIMTQYGRVLRQPVGRIYFAGTETATHWSGYMEGAVEAGERAAREILHAMGKIPEDEIWLPEPESVDVPAKPITTTFLQRHLPSVPGLLKLIGLTTIFSATALGFLAHKRGLLVRI
# Assays:
# [1] = substrate: NCC12C3C4C1C1C2C3C41C1CC1; assay: (§1) Michaelis-Menten constant was determined against mitochondrial Monoamine oxidase B
# Method in brief: (§2)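 K_m and k_cat against MAO B were obtained by measuring hydrogen peroxide formed over time with the amine as substrate.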
# [2] = substrate: NCC12C3C4C1C1C2C3C41c1ccccc1; assay: as §1; method in brief: as §2
# [3] = substrate: NCC12C3C4C5C3C1C5C42; assay: as §1; method in brief: as §2
protein,measurement,setting,value
B1,Km,[1],1540 µM
same,kcat,[1],2.5 s⁻¹
same,kcat/Km,[1],1670 M⁻¹ s⁻¹
same,Km,[2],1010 µM
same,kcat,[2],3.47 s⁻¹
same,kcat/Km,[2],3500 M⁻¹ s⁻¹
same,Km,[3],140 µM
same,kcat,[3],0.0833 s⁻¹
same,kcat/Km,[3],600 M⁻¹ s⁻¹
